Assays:
[1] = Inhibition of biotinylated PEX5 (unknown origin)/N-terminal His-tagged Trypanosoma brucei PEX14 (19 to 84 residues) expressed in Escherichia coli BL21 by AlphaScreen assay
Method in brief: (§1)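 Streptavidin donor and Ni-chelate acceptor beads each 5 μg/mL. Inhibitor serial dilutions at constant 5% DMSO.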

[2] = Inhibition of biotinylated PEX5 (unknown origin)/N-terminal His-tagged Trypanosoma cruzi PEX14 (19 to 84 residues) expressed in Escherichia coli BL21 by AlphaScreen assay; method in brief: as §1
[3] = Binding affinity to Ni-NTA-ATTO647-labeled N-terminal His-tagged Trypanosoma brucei PEX14 (19 to 84 residues) expressed in Escherichia coli BL21 assessed as dissociation constant by MST assay
Method in brief: (§2)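 PEX14 N-terminal domain (aa 19–84, N-His), purified by Ni-NTA and then SEC in PBS, labeled with Ni-NTA-ATTO647 at protein:label 2:1 for 1 h at room temperature in the dark. Buffer: 50 mM Tris-HCl pH 7.4, 150 mM NaCl, 10 mM MgCl2, 0.0125% Tween 20. Labeled protein 200 nM with inhibitor serial dilution, 5% DMSO. Triplicates; Kd from MST fit; mean of n = 3.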

[4] = Binding affinity to Ni-NTA-ATTO647-labeled N-terminal His-tagged Trypanosoma cruzi PEX14 (19 to 84 residues) expressed in Escherichia coli BL21 assessed as dissociation constant by MST assay; method in brief: as §2
[5] = system: Trypanosoma brucei brucei; experiment: Trypanocidal activity against bloodstream form of Trypanosoma brucei brucei incubated for 66 hrs by resazurin dye based assay; format: functional, organism-based
Method in brief: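 T. b. brucei Lister 427 bloodstream form in HMI-11 with 10% FBS, 37 °C, 5% CO2. Ten-point 1:1 serial dilutions in quadruplicate; final 2×10^3 parasites/mL. After 66 h, resazurin was added and plates incubated to 72 h. Fluorescence ex 530/em 585 nm, medium background subtracted, survival normalized to no-compound well. IC50 from sigmoidal nonlinear regression.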

Compound	EC50 [1]	EC50 [2]	Kd [3]	Kd [4]	IC50 [5]
CCN1C(=O)c2ccccc2Oc2cc(NC(=O)Cc3ccc(F)cc3)ccc21	875 µM	4590 µM	131 µM	124 µM	8.12 µM
CCN1C(=O)c2ccccc2Oc2cc(NC(=O)Cc3ccc(Cl)cc3)ccc21	54 µM	2370 µM	385 µM	2800 µM	5.39 µM
CCN1C(=O)c2ccccc2Oc2cc(NS(=O)(=O)c3ccccc3)ccc21	935 µM	778 µM	20 µM	12 µM	7.1 µM
CCN1C(=O)c2ccccc2Sc2cc(NC(=O)Cc3ccc(F)cc3)ccc21	230 µM	637 µM	951 µM	56 µM	5.4 µM
CCN1C(=O)c2ccccc2Oc2cc(NC(=O)Cc3cccc(Cl)c3)ccc21	500 µM	2930 µM	44 µM	64 µM	7.38 µM
CCN1C(=O)c2ccccc2Oc2cc(NC(=O)Cc3cscn3)ccc21			61000 µM	1700 µM	57.5 µM
CCN1C(=O)c2ccccc2Oc2cc(NC(=O)Oc3ccccc3)ccc21	250 µM	3590 µM	232 µM	100000 µM	52.8 µM
CCN1C(=O)c2ccccc2Oc2cc(NC(=O)Cn3nnc4ccccc43)ccc21	351 µM	13000 µM	14 µM	3 µM	7.9 µM
CCN1C(=O)c2ccccc2Oc2cc(NS(=O)(=O)Cc3ccccc3)ccc21	3630 µM	6830 µM	158 µM	252 µM	19.4 µM
CCN1C(=O)c2ccccc2Oc2cc(NC(=O)Cc3cccc4ccccc34)ccc21	69 µM	4520 µM	147 µM	42 µM	6.35 µM
CC(C)N1C(=O)c2cccnc2[S+]([O-])c2cc(NC(=O)Cc3ccc(F)cc3)ccc21 (stereo unspecified)	1730 µM				
CCN1C(=O)c2ccccc2Oc2cc(NC(=O)Cc3cccnc3)ccc21	843 µM	1230 µM	1460 µM	3450 µM	29.4 µM
CCN1C(=O)c2ccccc2Oc2cc(NC(=O)Cc3ccsc3)ccc21	825 µM	2360 µM	29 µM	9 µM	8.3 µM
CCN1C(=O)c2ccccc2Oc2cc(NC(=O)[C@@H](N)c3ccccc3)ccc21	253 µM	421 µM	625 µM	10200 µM	13.4 µM
CS(=O)(=O)N1C(=O)c2ccccc2Oc2cc(NC(=O)Cc3ccc(F)cc3)ccc21	422 µM	10300 µM	2 µM	3000 µM	19.3 µM
CCN1C(=O)c2ccccc2Oc2cc(NC(=O)Cc3c[nH]c4ccccc34)ccc21	109 µM	677 µM	13 µM	9 µM	13.7 µM
COC(=O)N1C(=O)c2ccccc2Oc2cc(NC(=O)Cc3ccc(F)cc3)ccc21	480 µM		369 µM	258 µM	7.7 µM
CCN1C(=O)c2ccccc2Oc2cc(NC(=O)[C@@H](NC(=O)OC(C)(C)C)c3ccccc3)ccc21	318 µM	1610 µM	380 µM	2 µM	58.5 µM
CC(C)N1C(=O)c2cccnc2Sc2cc(NC(=O)Cc3ccc(F)cc3)ccc21	1050 µM	2290 µM	24 µM	5 µM	0.86 µM
O=C(Cc1ccc(F)cc1)Nc1ccc2c(c1)Oc1ccccc1C(=O)N2	11000 µM	551 µM			20.7 µM
COC(=O)CN1C(=O)c2ccccc2Oc2cc(NC(=O)Cc3ccc(F)cc3)ccc21	7230 µM	4590 µM			11.6 µM
CCN1C(=O)c2ccccc2Oc2cc(NC(=O)Cc3ccccc3)ccc21	1090 µM	788 µM			13.3 µM
CCN1C(=O)c2ccccc2Oc2cc(NC(=O)Cc3cnccn3)ccc21	741 µM	1930 µM	840 µM		47.6 µM

— ChEMBL document CHEMBL5352442, “Structure-based design, synthesis and evaluation of a novel family of PEX5-PEX14 interaction inhibitors against Trypanosoma” (Eur J Med Chem, 2022)
